Experimental findings from ChEMBL document CHEMBL4428081, “Selective AKR1C3 Inhibitors Potentiate Chemotherapeutic Activity in Multiple Acute Myeloid Leukemia (AML) Cell Lines” (ACS Med Chem Lett, 2016) are described below.

Structures are written as SMILES. The source made the active and inactive calls. The calls are words filed in the database; no cut-off is given here.

Common to all, as to type: functional, cell-based
For one assay, the system named is HL-60. Put plainly: Cytotoxicity against human HL60 cells assessed as reduction in cell viability up to 100 uM at 72 hrs by MTS assay. In outline: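 HL-60 human acute promyelocytic leukemia cells exposed to AKR1C3 inhibitor alone, with no chemotherapeutic, over a range up to 100 μM. Lower working range was 0.1–1 μM. Read-out was cell viability relative to untreated control.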
Background: Tetrazolium dyes change colour on reduction, which living cells bring about.

For a further assay, the system named is RPMI-8226. Put plainly: Cytotoxicity against human RPMI8226 cells at 10 uM after 48 hrs by sulforhodamine B assay.
For a further assay, the system named is UACC-257. Put plainly: Cytotoxicity against human UACC257 cells at 10 uM after 48 hrs by sulforhodamine B assay. In short, it runs like this: (§1)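 NCI 60 cancer cell line panel screen run at a single concentration of 10 μM.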
A general note: In SRB staining, fixed cells bind dye roughly in proportion to their protein.

In a further assay the test system is HOP-92. Put plainly: Cytotoxicity against human HOP92 cells at 10 uM after 48 hrs by sulforhodamine B assay.
For the next assay, the system named is KG-1a. Briefly: Cytotoxicity against human KG1a cells expressing AKR1C3 assessed as reduction in cell viability at >25 uM at 72 hrs by MTS assay.
For a further assay, the system named is HL-60(TB). Put plainly: Cytotoxicity against human HL-60(TB) cells at 10 uM after 48 hrs by sulforhodamine B assay. In outline: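 Single-concentration (10 μM) test run within the National Cancer Institute 60 cancer cell line screen, with HL-60 as one panel member.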
The next assay has as its system 786-0. Put plainly: Cytotoxicity against human 786-0 cells at 10 uM after 48 hrs by sulforhodamine B assay.
In a further assay the test system is TK-10. Put plainly: Cytotoxicity against human TK10 cells at 10 uM after 48 hrs by sulforhodamine B assay. In outline: as §1
The next assay deals with KM12. Put plainly: Cytotoxicity against human KM12 cells at 10 uM after 48 hrs by sulforhodamine B assay.
The next assay has as its system A549. Put plainly: Cytotoxicity against human A549/ATCC cells at 10 uM after 48 hrs by sulforhodamine B assay.
The test system of the next assay is SNB-19. Briefly: Cytotoxicity against human SNB19 cells at 10 uM after 48 hrs by sulforhodamine B assay. In short, it runs like this:
as §1

A further assay has as its system U-251. Briefly: Cytotoxicity against human U251 cells at 10 uM after 48 hrs by sulforhodamine B assay. In short, it runs like this:
as §1

Another assay deals with Malme-3M. Put plainly: Cytotoxicity against human MALME-3M cells at 10 uM after 48 hrs by sulforhodamine B assay.
The test system of another assay is SF-539. Briefly: Cytotoxicity against human SF539 cells at 10 uM after 48 hrs by sulforhodamine B assay.
A further assay relates to A498. Put plainly: Cytotoxicity against human A498 cells at 10 uM after 48 hrs by sulforhodamine B assay.
A further assay deals with NCI-H23. Briefly: Cytotoxicity against human NCI-H23 cells at 10 uM after 48 hrs by sulforhodamine B assay.
The next assay deals with T47D. Put plainly: Cytotoxicity against human T47D cells at 10 uM after 48 hrs by sulforhodamine B assay. In outline: as §1

Take `CC(C)=CCc1cc(/C=C/C(=O)O)ccc1OC(=O)CCc1ccccc1`: the result with HL-60, with RPMI-8226, in the assay on UACC-257, with HOP-92, in the assay on HL-60(TB) and in the assay with 786-0 was inactive. Also, the outcome in the assay with TK-10, with KM12, in the assay on A549, in the assay on SNB-19, with U-251 and with Malme-3M was inactive. Moreover, the outcome with SF-539, with A498, in the assay with NCI-H23 and in the assay with T47D was inactive. In the assay with KG-1a, the result was Active.
